# Assay outcomes (PubChem)
# Shown are actives, neighbours in structure and some others; about 3.8% of the full set was active somewhere.
# NS3 helicase inh: inhibitors of HCV NS3 helicase, primary screen, biochemical, Cy5 molecular beacon fluorescence; NS3 helicase DNA unwinding; inhibition, % at 10.9 µM; 290,000 compounds, 0.56% hits;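 active means inhibition above the mean of all tested compounds plus 3 SD, set per campaign, cut at about 35% in these data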
#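 Control set: DMSO versus 110 µM thioflavine S; Material: NS3 helicase fragment of HCV; Measured by: Cy5 fluorescence at 0 and 60 min, beacon hairpin quenching; Read-out basis: percent inhibition from t60/t0 fluorescence ratio; Times: reaction time 60 min, 25 °C; Repeats: single replicate; Compound dosing: single dose, 10.9 µM nominal final, DMSO 0.8% final.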
# HSF-1 act: HSF-1 activators, primary screen, NIH3T3-HGL cells, MG132 stress, luminescence, single point; NIH3T3-HGL HSF-1 luciferase reporter, 8 h; 100% = twice DMSO control signal; activation, % at 9 µM; 300,000 compounds, 1.7% hits; AID 504408, 2011;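 active means mean replicate activation of at least 50% with a set share of replicates each reaching 50%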
# Lipid droplet: inhibitors of hepatocyte lipid droplet formation, primary screen, imaging, high-throughput imaging, BODIPY stain. inhibition, % at 6.5 µM. AML12 mouse hepatocytes, oleate lipid droplets. 240,000 compounds, 0.4% hits;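 active means lipid droplet intensity inhibited by at least 50%, with more than 500 cells counted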
#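 Assay system: AML12 hepatocytes (mouse); Probe or stimulus: oleic acid at 100 µM to induce lipid droplet formation; Dosing: compound at 6.5 µM only; Schedule: compound with oleate, overnight; Detection: fluorescence imaging, 20x objective, two fields per well; Measure: % inhibition of lipid droplet signal.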
# HSF1 inhib: HSF1 inhibitors in luciferase reporter cells, primary screen, cell-based, NIH3T3, luminescence; 300,000 compounds, 0.77% hits; NIH3T3-HGL HSE-luciferase, MG132-induced, luminescence 8 h; active compounds read low; AID 2098, 2009; activity change, negative = inhibition, % at 7.5 µM (by protocol);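 active means more than half of replicate wells show activity change below -50%, luminescence cut by over half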;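 further: luciferase reports HSF-1 transcriptional activity via heat shock element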
# HSP90 refold inh: HSP90 inhibitors, primary screen, cell lysate, luminescence; Heat shock protein HSP 90 (rabbit reticulocyte lysate; luciferase refolding); Rabbit reticulocyte lysate, luciferase refolding luminescence, 3 h; inhibition, % at 5.6 µM; 290,000 compounds, 0.91% hits;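 active means inhibition above the screen-wide mean plus 3 SD, computed separately per campaign, cut at about 16% in these data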;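 further: inhibitors lower the luminescence because luciferase stays unfolded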
# Numbers stand for hits; i = inactive; ? = inconclusive; nt = no result shown.
SMILES,NS3 helicase inh,HSF-1 act,Lipid droplet,HSF1 inhib,HSP90 refold inh
CC(C)CC1Nc2ncnc(N3CCCCC3)c2N(Cc2ccc(Br)cc2)C1=O (stereo not drawn),nt,i,nt,i,nt
Cc1oc2cc(O)ccc2c(=O)c1-c1cnn(-c2ccccc2)c1,i,i,nt,i,i
COc1cc(C(=O)NCCCOC(C)C)ccc1OC1CCN(C(C)=O)CC1,i,i,i,i,i
O=C(Nc1ccc(N2CCCCC2)cc1)c1ccccc1,i,i,i,i,28
CCOC(=O)c1c(N)sc(C(=O)Nc2ccccc2F)c1C,i,95,i,i,i
CC(C)(C)c1ccc(/C=C(\C#N)C(=O)Nc2ccccn2)cc1,i,i,i,-59,i
COc1cc2ncnc(NCc3ccccc3)c2cc1OC,i,i,?,i,i
CC(=C/c1ccccc1)/C=N/NC(=O)c1cccs1,i,55,i,i,i
COc1ccc(-c2cc(CS(=O)(=O)c3ccccc3)on2)cc1,i,63.7,i,i,i
CC1=NN(c2ccccc2)C(=O)C1N=Nc1ccc(S(N)(=O)=O)cc1 (stereo not drawn),i,i,i,-78,i
Cn1c2ccccc2c(=O)c2ccc(C#Cc3ccccn3)cc21,i,i,nt,i,i
O=C(O)Cc1cc(C(=O)Nc2ccc(Br)cc2)sc1-c1ccccc1,i,i,i,i,i
Cc1cccc(NC(=O)c2nc[nH]c2C(=O)Nc2cccc(C)c2)c1,i,53.4,i,i,i
Cc1ccc2oc(C(=O)N3CCC(O)(c4cccc(C(F)(F)F)c4)CC3)c(C)c2c1,i,75,i,i,i
COc1cccc(OCC(=O)Nc2cc(NC(=O)COc3cccc(OC)c3)cc(C(=O)O)c2)c1,i,i,i,i,i
CC1(C)Cc2c(c(-c3ccco3)nc3sc4c(NCCN5CCOCC5)ncnc4c23)CO1,i,i,i,i,i
Cc1cccc(C)c1OCC(=O)N/N=C/C=C/c1ccco1,i,81,i,i,i
CCOC(=O)/C(=C\c1cccnc1)C(=O)c1cc(C(C)=O)c(Nc2ccccc2)s1,i,i,i,-93,i
O=C(Nc1ccc2nc(-c3ccco3)c(-c3ccco3)nc2c1)NC1CC1,47,i,i,i,i
O=C(Cc1ccccc1F)Nc1ccc(S(=O)(=O)N2CCCCC2)cc1,i,i,i,-65,i
CCN1C(=O)/C(=C/c2ccc(N3CCCC3)cc2)NC1=S,i,i,65,i,i
O=C(O)CC(NC(=O)CCc1ccccc1)c1ccc(Cl)cc1 (stereo not drawn),i,i,i,i,i
O=C1c2ccccc2C(=O)N1CC(O)Cn1nnc2ccccc21 (stereo not drawn),i,i,i,i,i
CCN1CCN(Cc2ccc(NC(=O)c3ccc(C)c(NC(=O)c4cccc5[nH]ccc45)c3)cc2C(F)(F)F)CC1,nt,i,i,-55,nt
Cc1cc2c(cc1C)NC(CC(=O)NCc1ccccc1)C(=O)N2 (stereo not drawn),i,75,i,i,i
SMILES,NS3 helicase inh,HSF-1 act,Lipid droplet,HSF1 inhib,HSP90 refold inh
Cn1c2c(c(=O)n(C)c1=O)NC1(N2)C(=O)Nc2ccccc21 (stereo not drawn),i,i,i,i,i
COc1ccc(/C=N/N2C(C)CCCC2C)cc1OC (stereo not drawn),i,i,i,i,i
CS(=O)(=O)N(CCC#N)Cc1ccco1,i,i,i,i,i
CS(=O)(=O)N(CC(=O)NCCSCc1ccccc1)c1ccccc1Br,i,i,i,i,i
CSCC[C@H](NC(=O)Nc1ccccc1C)C(=O)O,i,i,i,i,i
Cc1ccc(C2NC(=S)NC3=C2C(=O)CC(C)(C)C3)cc1 (stereo not drawn),i,i,i,i,i
O=S(=O)(Nc1nc2ccccc2nc1N1CCc2ccccc2C1)c1ccc(Cl)cc1,i,57,i,i,i
CC(=O)c1cn(CC(=O)Nc2c(C)cccc2C)c2ccccc12,i,i,nt,i,i
Cc1ccc(NC(=S)Nc2ccc(S(=O)(=O)N3CCOCC3)cc2)cc1S(=O)(=O)N1CCOCC1,i,i,i,i,i
O=c1[nH]c(CCl)nc2cc(-c3ccc(F)cc3)sc12,i,52.6,i,i,i
O=C(COc1ccc(S(=O)(=O)N2CCCCC2)cc1)N1CCCC1,i,i,i,i,i
